Converted amounts (≈) assume the structure as drawn. The source made the active and inactive calls. The rule behind the calls is not given here.
Tests used:
[1] = tested on: Rhizopus arrhizus; test: Antifungal activity against drug-susceptible Rhizopus oryzae UTHSC 06-4152 after 24 to 48 hrs; format: functional
Procedure, shortened: (§1)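 Minimum fungicidal concentration taken from the broth microdilution plates. From each well with complete inhibition (optically clear), 20 ul is plated on potato dextrose agar. Plates are incubated at 35°C for 24 to 48 h. The MFC is the lowest drug concentration giving no growth.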

[2] = tested on: Rhizopus arrhizus; test: Antifungal activity against drug-susceptible Rhizopus oryzae UTHSC 03-3110 after 24 to 48 hrs; format: functional
Procedure, shortened: (§2)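 Minimum fungicidal concentration: 20 µl from each microdilution well showing complete inhibition (optically clear) plated on potato dextrose agar, incubated 35°C for 24 to 48 h; MFC taken as lowest drug concentration giving no growth.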

[3] = tested on: Rhizopus arrhizus; test: Antifungal activity against drug-susceptible Rhizopus oryzae UTHSC 06-3913 by broth microdilution method; format: functional
Procedure, shortened: (§3)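 Posaconazole MIC in ug/ml, determined by broth microdilution following the CLSI guidelines for moulds (M38-A2).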

[4] = tested on: Rhizopus arrhizus; test: Antifungal activity against drug-susceptible Rhizopus oryzae UTHSC 05-197 after 24 to 48 hrs; format: functional; procedure, shortened: as §2
[5] = tested on: Rhizopus arrhizus; test: Antifungal activity against drug-intermediate Rhizopus oryzae UTHSC 07-365 at 5 ug by disk diffusion assay; format: functional; settings: UTHSC 07-365, read-out: DIZ
Procedure, shortened: (§4)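 Neo-Sensitabs tablet diffusion on Mueller-Hinton agar, following the guidelines for molds. Tablets were 9 mm in diameter and held 5 µg of drug. The read-out was inhibition zone diameter in mm.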

[6] = tested on: Rhizopus arrhizus; test: Antifungal activity against drug-susceptible Rhizopus oryzae UTHSC 06-3913 after 24 to 48 hrs; format: functional; procedure, shortened: as §1
[7] = tested on: Rhizopus arrhizus; test: Antifungal activity against drug-susceptible Rhizopus oryzae UTHSC 06-89 at 5 ug by disk diffusion assay; format: functional; settings: read-out: DIZ
[8] = tested on: Rhizopus arrhizus; test: Antifungal activity against drug-susceptible Rhizopus oryzae UTHSC 06-3827 at 5 ug by disk diffusion assay; format: functional; settings: read-out: DIZ
Procedure, shortened: (§5)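 Neo-Sensitabs tablet diffusion on Mueller-Hinton agar, run per the mould guidelines. Tablets are 9 mm in diameter and carry 5 ug posaconazole. The read-out is the inhibition zone diameter in mm.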

[9] = tested on: Rhizopus arrhizus; test: Antifungal activity against drug-susceptible Rhizopus oryzae UTHSC 03-511 after 24 to 48 hrs; format: functional; procedure, shortened: as §2
[10] = tested on: Rhizopus arrhizus; test: Antifungal activity against drug-susceptible Rhizopus oryzae UTHSC 06-89 infected in OF1 mouse assessed as increase in mouse survival at 20-30 mg/kg, po bid treated 24 hrs after fungal infection; format: functional, organism-based
[11] = tested on: Rhizopus arrhizus; test: Antifungal activity against drug-susceptible Rhizopus oryzae UTHSC 06-2374 by broth microdilution method; format: functional; procedure, shortened: as §3
[12] = tested on: Rhizopus arrhizus; test: Antifungal activity against drug-intermediate Rhizopus oryzae UTHSC 05-3032 infected in OF1 mouse assessed as increase in mouse survival at 20-30 mg/kg, po bid treated 24 hrs after fungal infection; format: functional, organism-based
Procedure, shortened: (§6)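 Survival model in male OF1 mice, 30 g. Mice were immunosuppressed 1 day before infection with cyclophosphamide 200 mg/kg i.p. plus 5-fluorouracil 150 mg/kg i.v., then infected i.v. via lateral tail vein with 2 × 10^4 CFU in 0.2 ml saline. Oral gavage at 10, 20 or 30 mg/kg BID began 24 h post-challenge for 7 days. Ceftazidime 5 mg/day s.c. was given days 1–7. Groups of 10 were checked daily for 20 days; untreated controls.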

[13] = tested on: Rhizopus arrhizus; test: Antifungal activity against drug-susceptible Rhizopus oryzae UTHSC 06-89 infected in OF1 mouse assessed as reduction in kidney fungal load at 10-30 mg/kg, po bid; format: functional, organism-based
[14] = tested on: Rhizopus arrhizus; test: Antifungal activity against drug-susceptible Rhizopus oryzae UTHSC 06-4035 by broth microdilution method; format: functional; procedure, shortened: as §3
[15] = tested on: Rhizopus arrhizus; test: Antifungal activity against drug-susceptible Rhizopus oryzae UTHSC 05-2447 after 24 to 48 hrs; format: functional; procedure, shortened: as §2
[16] = tested on: Rhizopus arrhizus; test: Antifungal activity against drug-susceptible Rhizopus oryzae UTHSC 02-439 after 24 to 48 hrs; format: functional
[17] = tested on: Rhizopus arrhizus; test: Antifungal activity against drug-susceptible Rhizopus oryzae UTHSC 04-278 at 5 ug by disk diffusion assay; format: functional; settings: read-out: DIZ
Procedure, shortened: (§7)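 Neo-Sensitabs tablet diffusion on Mueller-Hinton agar, following guidelines for molds; 9 mm tablets containing 5 µg posaconazole; inhibition zone diameter measured in mm; zone breakpoints applied at 24 h.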

[18] = tested on: Rhizopus arrhizus; test: Antifungal activity against drug-susceptible Rhizopus oryzae UTHSC 412-546 at 5 ug by disk diffusion assay; format: functional; settings: read-out: DIZ
[19] = tested on: Rhizopus arrhizus; test: Antifungal activity against drug-susceptible Rhizopus oryzae UTHSC 03-228 by broth microdilution method; format: functional
Procedure, shortened: (§8)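 Broth microdilution MIC in µg/ml, run per the CLSI (formerly NCCLS) guideline for filamentous fungi, M38-A2.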

[20] = tested on: Rhizopus arrhizus; test: Antifungal activity against drug-susceptible Rhizopus oryzae UTHSC 06-1301 at 5 ug by disk diffusion assay; format: functional; settings: read-out: DIZ; procedure, shortened: as §5
[21] = tested on: Rhizopus arrhizus; test: Antifungal activity against drug-intermediate Rhizopus oryzae UTHSC 07-365 infected in OF1 mouse assessed as increase in mouse survival at 20-30 mg/kg, po bid treated 24 hrs after fungal infection; format: functional, organism-based; procedure, shortened: as §6
[22] = tested on: Rhizopus arrhizus; test: Antifungal activity against drug-susceptible Rhizopus oryzae UTHSC 05-1679 by broth microdilution method; format: functional
Procedure, shortened: (§9)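 CLSI broth microdilution for filamentous fungi (M38-A2); MIC recorded in µg/ml against clinical isolates; breakpoints applied at 24 h.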

[23] = tested on: Rhizopus arrhizus; test: Antifungal activity against drug-susceptible Rhizopus oryzae UTHSC 06-2374 at 5 ug by disk diffusion assay; format: functional; settings: read-out: DIZ; procedure, shortened: as §5
[24] = tested on: Rhizopus arrhizus; test: Antifungal activity against drug-susceptible Rhizopus oryzae UTHSC 04-278 by broth microdilution method; format: functional; procedure, shortened: as §9
[25] = tested on: Rhizopus arrhizus; test: Antifungal activity against drug-susceptible Rhizopus oryzae UTHSC 06-1080 by broth microdilution method; format: functional; procedure, shortened: as §3
[26] = tested on: Rhizopus arrhizus; test: Antifungal activity against drug-susceptible Rhizopus oryzae UTHSC 06-3913 at 5 ug by disk diffusion assay; format: functional; settings: read-out: DIZ; procedure, shortened: as §5
[27] = tested on: Rhizopus arrhizus; test: Antifungal activity against drug-susceptible Rhizopus oryzae UTHSC 02-2882 infected in OF1 mouse assessed as reduction in brain fungal load at 10-30 mg/kg, po bid treated 24 hrs after fungal infection; format: functional, organism-based
Procedure, shortened: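 Tissue burden in immunosuppressed male OF1 mice, using cyclophosphamide 200 mg/kg i.p. plus 5-fluorouracil 150 mg/kg i.v. on day −1. Mice received 2 × 10^4 CFU i.v. by tail vein, then oral gavage at 10, 20 or 30 mg/kg BID from 24 h post-challenge, with ceftazidime cover; untreated controls. Groups of 10 were killed on day 4. Kidneys and brains were homogenized in 2 ml saline, serially diluted 10-fold, plated on PDA and counted after 24 h at 35°C.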

[28] = tested on: Rhizopus arrhizus; test: Antifungal activity against drug-intermediate Rhizopus oryzae infected in OF1 mouse assessed as mouse survival at 30 mg/kg, po bid treated 24 hrs after fungal infection; format: functional; procedure, shortened: as §6
[29] = tested on: Rhizopus arrhizus; test: Antifungal activity against drug-susceptible Rhizopus oryzae UTHSC 05-3132 by broth microdilution method; format: functional; procedure, shortened: as §3
[30] = tested on: Rhizopus arrhizus; test: Antifungal activity against drug-susceptible Rhizopus oryzae UTHSC 05-1817 at 5 ug by disk diffusion assay; format: functional; settings: read-out: DIZ; procedure, shortened: as §7
[31] = tested on: Rhizopus arrhizus; test: Antifungal activity against drug-intermediate Rhizopus oryzae UTHSC 03-3165 at 5 ug by disk diffusion assay; format: functional; settings: read-out: DIZ; procedure, shortened: as §4
[32] = tested on: Rhizopus arrhizus; test: Antifungal activity against drug-intermediate Rhizopus oryzae UTHSC 05-3032 by broth microdilution method; format: functional; procedure, shortened: as §8
[33] = tested on: Rhizopus arrhizus; test: Antifungal activity against drug-susceptible Rhizopus oryzae UTHSC 02-439 by broth microdilution method; format: functional; procedure, shortened: as §8
[34] = tested on: Rhizopus arrhizus; test: Antifungal activity against drug-susceptible Rhizopus oryzae UTHSC 06-3827 after 24 to 48 hrs; format: functional; procedure, shortened: as §1

Q: `CC[C@@H]([C@H](C)O)n1ncn(-c2ccc(N3CCN(c4ccc(OC[C@@H]5CO[C@@](Cn6cncn6)(c6ccc(F)cc6F)C5)cc4)CC3)cc2)c1=O` [POSACONAZOLE] was tested. Which MFC [1] did it give?
A: The MFC was 1 µg/mL (≈ 1.43 µM).

Q: And the MFC [2]?
A: The MFC was 1 µg/mL (≈ 1.43 µM).

Q: What about the MIC [3] of the same compound?
A: Its MIC is 0.5 µg/mL (≈ 0.713 µM).

Q: And the MFC [4]?
A: The MFC was 0.5 µg/mL (≈ 0.713 µM).

Q: What about the zone of inhibition at 5 µg/disc [5] of the same compound?
A: Its zone of inhibition at 5 µg/disc is 15 mm.

Q: And the MFC [6]?
A: Its MFC is 4 µg/mL (≈ 5.71 µM).

Q: What about the zone of inhibition at 5 µg/disc [7] of the same compound?
A: The zone of inhibition at 5 µg/disc was 23 mm.

Q: What about the zone of inhibition at 5 µg/disc [8] of the same compound?
A: Its zone of inhibition at 5 µg/disc is 18 mm.

Q: And the MFC [9]?
A: Its MFC is 1 µg/mL (≈ 1.43 µM).

Q: What about the Activity [10] of the same compound?
A: The Activity was “Active”.

Q: What about the MIC [11] of the same compound?
A: The MIC was 0.5 µg/mL (≈ 0.713 µM).

Q: And the Activity [12]?
A: Its Activity is “Active”.

Q: What about the Activity [13] of the same compound?
A: The Activity was “Active”.

Q: And the MIC [14]?
A: Its MIC is 0.5 µg/mL (≈ 0.713 µM).

Q: And the MFC [15]?
A: Its MFC is 1 µg/mL (≈ 1.43 µM).

Q: What about the MFC [16] of the same compound?
A: The MFC was 0.5 µg/mL (≈ 0.713 µM).

Q: What about the zone of inhibition at 5 µg/disc [17] of the same compound?
A: Its zone of inhibition at 5 µg/disc is 18 mm.

Q: And the zone of inhibition at 5 µg/disc [18]?
A: The zone of inhibition at 5 µg/disc was 15 mm.

Q: What about the MIC [19] of the same compound?
A: The MIC was 0.25 µg/mL (≈ 0.357 µM).

Q: And the zone of inhibition at 5 µg/disc [20]?
A: The zone of inhibition at 5 µg/disc was 25 mm.

Q: What about the Activity [21] of the same compound?
A: Its Activity is “Active”.

Q: And the MIC [22]?
A: Its MIC is 0.5 µg/mL (≈ 0.713 µM).

Q: And the zone of inhibition at 5 µg/disc [23]?
A: Its zone of inhibition at 5 µg/disc is 23 mm.

Q: What about the MIC [24] of the same compound?
A: Its MIC is 1 µg/mL (≈ 1.43 µM).

Q: What about the MIC [25] of the same compound?
A: Its MIC is 1 µg/mL (≈ 1.43 µM).

Q: And the zone of inhibition at 5 µg/disc [26]?
A: Its zone of inhibition at 5 µg/disc is 20 mm.

Q: And the Activity [27]?
A: Its Activity is “Active”.

Q: What about the Activity [28] of the same compound?
A: The Activity was 10%.

Q: And the MIC [29]?
A: Its MIC is 0.5 µg/mL (≈ 0.713 µM).

Q: What about the zone of inhibition at 5 µg/disc [30] of the same compound?
A: Its zone of inhibition at 5 µg/disc is 25 mm.

Q: What about the zone of inhibition at 5 µg/disc [31] of the same compound?
A: Its zone of inhibition at 5 µg/disc is 16 mm.

Q: And the MIC [32]?
A: Its MIC is 2 µg/mL (≈ 2.85 µM).

Q: What about the MIC [33] of the same compound?
A: The MIC was 0.25 µg/mL (≈ 0.357 µM).

Q: What about the MFC [34] of the same compound?
A: The MFC was 16 µg/mL (≈ 22.8 µM).
